Experimental data pooled from the literature.
Compare with care: the assays were run in different laboratories.
Observed: microbial growth

For `CNC(C)C1CCC(N)C(OC2C(N)CC(N)C(OC3OCC(C)(O)C(NC)C3O)C2O)O1` (stereo not shown), the MIC was 2 µg/mL (Proteus mirabilis; broth dilution).
With `CCCCCCC#Cc1cncc(-c2nnc(SCc3cc(C(F)(F)F)cc(C(F)(F)F)c3)n2CCCN)c1` the MIC was 32 µg/mL (Acinetobacter baumannii; broth dilution; ATCC17978).
The MIC of `CC1(C)S[C@@H]2[C@H](NC(=O)[C@H](N)c3ccccc3)C(=O)N2[C@H]1C(=O)O` is reported as over 64 µg/mL (Acinetobacter baumannii; broth dilution; ATCC19606).
`CCCCCCC#Cc1cncc(-c2nnc(SCc3ccc([N+](=O)[O-])cc3)n2CCCN)c1` has an MIC of 64 µg/mL (Acinetobacter baumannii; broth dilution; ATCC17978).
With `O=c1oc2c(O)c(O)cc3c(=O)oc4c(O)c(O)cc1c4c23` the MIC was 100 µg/mL (Streptococcus gordonii; broth dilution; 24 h).
For `CC[C@H]1OC(=O)[C@H](C)[C@@H](O[C@H]2C[C@@](C)(OC)[C@@H](O)[C@H](C)O2)[C@H](C)[C@@H](O[C@@H]2O[C@H](C)C[C@H](N(C)C)[C@H]2O)[C@](C)(O)C[C@@H](C)CN(C)[C@H](C)[C@@H](O)[C@]1(C)O`, the MIC was 16 µg/mL (Acinetobacter baumannii; broth dilution; ATCCBAA1605).
`C[C@@H]1O[C@@H](OC[C@H]2O[C@@H](Oc3c(-c4ccc(O)c(O)c4)oc4cc(O)cc(O)c4c3=O)[C@H](O)[C@@H](O)[C@@H]2O)[C@H](O)[C@H](O)[C@H]1O` has an MIC of 200 µg/mL (Streptococcus gordonii; broth dilution; 24 h).
The MIC of `CC1(C)S[C@@H]2[C@H](NC(=O)[C@H](N)c3ccc(O)cc3)C(=O)N2[C@H]1C(=O)O` is reported as over 64 µg/mL (Acinetobacter baumannii; broth dilution; ATCCBAA1605).
The MIC of `O=C1O[C@H]2[C@@H]3OC(=O)c4cc(O)c(O)c(O)c4-c4c(O)c(O)c5oc(=O)c6c(c(O)c(O)c7oc(=O)c4c5c76)-c4c(cc(O)c(O)c4O)C(=O)OC[C@H]3OC(O)[C@@H]2OC(=O)c2cc(O)c(O)c(O)c2-c2c1cc(O)c(O)c2O` (mixture of isomers) is reported as 100 µg/mL (Streptococcus gordonii; broth dilution; 24 h).
`CCCCCCCCCCCC[N+](C)(C)Cc1ccccc1` gave an MIC of 63 µM (Acinetobacter baumannii; ATCC17978).
